How the values were obtained:
SNB-75 = experiment: Antiproliferative activity against human SNB-75 cells assessed as cell growth inhibition at 10 uM incubated for 48 hrs by sulforhodamine B assay relative to control; type: functional
Summary of the method: (§1)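 NCI-60 single-dose screen at 10^-5 M. Cells grown in RPMI 1640 with 5% FBS and 2 mM L-glutamine, plated at 5,000–40,000 cells/well, and preincubated 24 h. Drug (DMSO stock) added and incubated 48 h at 37 °C, 5% CO2. Adherent cells fixed with cold TCA, stained with 0.4% SRB in 1% acetic acid, dye solubilized in 10 mM trizma base, A515 read. Percent growth taken against time-zero and untreated control.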

U-251 = experiment: Antiproliferative activity against human U-251 cells assessed as cell growth inhibition at 10 uM incubated for 48 hrs by sulforhodamine B assay relative to control; type: functional; summary of the method: as §1
MOLT-4 = experiment: Antiproliferative activity against human MOLT-4 cells assessed as cell growth inhibition at 10 uM incubated for 48 hrs by sulforhodamine B assay relative to control; type: functional; summary of the method: as §1
PC-3 = experiment: Antiproliferative activity against human PC-3 cells assessed as cell growth inhibition at 10 uM incubated for 48 hrs by sulforhodamine B assay relative to control; type: functional; summary of the method: as §1
RXF 393 = experiment: Antiproliferative activity against human RXF 393 cells assessed as cell growth inhibition at 10 uM incubated for 48 hrs by sulforhodamine B assay relative to control; type: functional; summary of the method: as §1
HL-60 = experiment: Antiproliferative activity against human HL-60 cells assessed as cell growth inhibition at 10 uM incubated for 48 hrs by sulforhodamine B assay relative to control; type: functional
Summary of the method: (§2)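 NCI-60 one-dose prescreen at 10^-5 M. Cells grown in RPMI 1640 with 5% FBS and 2 mM glutamine, preincubated 24 h, then exposed 48 h at 37 °C. Adherent lines TCA-fixed, SRB-stained, A515 read. Growth percent relative to time-zero and control; negative values mean cell kill.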

HCT-116 = experiment: Antiproliferative activity against human HCT-116 cells assessed as cell growth inhibition at 10 uM incubated for 48 hrs by sulforhodamine B assay relative to control; type: functional; summary of the method: as §2
OVCAR-8 = experiment: Antiproliferative activity against human OVCAR-8 cells assessed as cell growth inhibition at 10 uM incubated for 48 hrs by sulforhodamine B assay relative to control; type: functional; summary of the method: as §1
RPMI-8226 = experiment: Antiproliferative activity against human RPMI-8226 cells assessed as cell growth inhibition at 10 uM incubated for 48 hrs by sulforhodamine B assay relative to control; type: functional; summary of the method: as §1
SK-MEL-2 = experiment: Antiproliferative activity against human SK-MEL-2 cells assessed as cell growth inhibition at 10 uM incubated for 48 hrs by sulforhodamine B assay relative to control; type: functional; summary of the method: as §1
EKVX = experiment: Antiproliferative activity against human EKVX cells assessed as cell growth inhibition at 10 uM incubated for 48 hrs by sulforhodamine B assay relative to control; type: functional; summary of the method: as §2
M14 = experiment: Antiproliferative activity against human M14 cells assessed as cell growth inhibition at 10 uM incubated for 48 hrs by sulforhodamine B assay relative to control; type: functional; summary of the method: as §1
SK-MEL-5 = experiment: Antiproliferative activity against human SK-MEL-5 cells assessed as cell growth inhibition at 10 uM incubated for 48 hrs by sulforhodamine B assay relative to control; type: functional; summary of the method: as §1
BT-549 = experiment: Antiproliferative activity against human BT-549 cells assessed as cell growth inhibition at 10 uM incubated for 48 hrs by sulforhodamine B assay relative to control; type: functional
Summary of the method: (§3)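 Single-dose NCI-60 prescreen at 10^-5 M. Cells in RPMI 1640 with 5% FBS and 2 mM L-glutamine, seeded 5,000–40,000 cells/well with 24 h preincubation, then drug exposure for 48 h at 37 °C under 5% CO2. Growth read by SRB staining of TCA-fixed cells at 515 nm against time-zero and untreated controls. Negative growth values denote cell kill.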

A498 = experiment: Antiproliferative activity against human A498 cells assessed as cell growth inhibition at 10 uM incubated for 48 hrs by sulforhodamine B assay relative to control; type: functional; summary of the method: as §3
LOX IMVI = experiment: Antiproliferative activity against human LOX IMVI cells assessed as cell growth inhibition at 10 uM incubated for 48 hrs by sulforhodamine B assay relative to control; type: functional; summary of the method: as §1
SF-539 = experiment: Antiproliferative activity against human SF-539 cells assessed as cell growth inhibition at 10 uM incubated for 48 hrs by sulforhodamine B assay relative to control; type: functional; summary of the method: as §1
SF-295 = experiment: Antiproliferative activity against human SF-295 cells assessed as cell growth inhibition at 10 uM incubated for 48 hrs by sulforhodamine B assay relative to control; type: functional; summary of the method: as §1
NCI/ADR-RES = experiment: Antiproliferative activity against human NCI/ADR-RES cells assessed as cell growth inhibition at 10 uM incubated for 48 hrs by sulforhodamine B assay relative to control; type: functional; summary of the method: as §1
[1] = n-Octanol/phosphate buffer partition coefficient, logP of the compound at pH 7.4 incubated for 85 mins by shake-flask method; type: physicochemical
Summary of the method: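 Octanol–water partition by shake-flask: n-octanol with 0.15 M phosphate buffer pH 7.4 at 10:1 volumes. Buffer-phase absorbance read before mixing, then shaken 50 min and centrifuged at 2500 rpm for 35 min. Buffer absorbance read again; P = (Ai−Af)/Af × Vw/Vo.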

NCI-H522 = experiment: Antiproliferative activity against human NCI-H522 cells assessed as cell growth inhibition at 10 uM incubated for 48 hrs by sulforhodamine B assay relative to control; type: functional; summary of the method: as §1
CCRF-CEM = experiment: Antiproliferative activity against human CCRF-CEM cells assessed as cell growth inhibition at 10 uM incubated for 48 hrs by sulforhodamine B assay relative to control; type: functional; summary of the method: as §3
MCF7 = experiment: Antiproliferative activity against human MCF7 cells assessed as cell growth inhibition at 10 uM incubated for 48 hrs by sulforhodamine B assay relative to control; type: functional; summary of the method: as §1
NCI-H460 = experiment: Antiproliferative activity against human NCI-H460 cells assessed as cell growth inhibition at 10 uM incubated for 48 hrs by sulforhodamine B assay relative to control; type: functional; summary of the method: as §1
ACHN = experiment: Antiproliferative activity against human ACHN cells assessed as cell growth inhibition at 10 uM incubated for 48 hrs by sulforhodamine B assay relative to control; type: functional; summary of the method: as §3
SN12C = experiment: Antiproliferative activity against human SN12C cells assessed as cell growth inhibition at 10 uM incubated for 48 hrs by sulforhodamine B assay relative to control; type: functional; summary of the method: as §1
OVCAR-3 = experiment: Antiproliferative activity against human OVCAR-3 cells assessed as cell growth inhibition at 10 uM incubated for 48 hrs by sulforhodamine B assay relative to control; type: functional; summary of the method: as §1
Hs-578T = experiment: Antiproliferative activity against human Hs-578T cells assessed as cell growth inhibition at 10 uM incubated for 48 hrs by sulforhodamine B assay relative to control; type: functional; summary of the method: as §1
MDA-MB-468 = experiment: Antiproliferative activity against human MDA-MB-468 cells assessed as cell growth inhibition at 10 uM incubated for 48 hrs by sulforhodamine B assay relative to control; type: functional; summary of the method: as §1
A549 = experiment: Antiproliferative activity against human A549 cells assessed as cell growth inhibition at 10 uM incubated for 48 hrs by sulforhodamine B assay relative to control; type: functional; summary of the method: as §3
OVCAR-5 = experiment: Antiproliferative activity against human OVCAR-5 cells assessed as cell growth inhibition at 10 uM incubated for 48 hrs by sulforhodamine B assay relative to control; type: functional; summary of the method: as §1

SMILES | inhibition at 10 µM (SNB-75) [%] | inhibition at 10 µM (U-251) [%] | inhibition at 10 µM (MOLT-4) [%] | inhibition at 10 µM (PC-3) [%] | inhibition at 10 µM (RXF 393) [%] | inhibition at 10 µM (HL-60) [%] | inhibition at 10 µM (HCT-116) [%] | inhibition at 10 µM (RPMI-8226) [%] | inhibition at 10 µM (SK-MEL-2) [%] | inhibition at 10 µM (EKVX) [%] | inhibition at 10 µM (SK-MEL-5) [%] | inhibition at 10 µM (LOX IMVI) [%] | inhibition at 10 µM (NCI/ADR-RES) [%] | inhibition at 10 µM (NCI-H522) [%] | inhibition at 10 µM (CCRF-CEM) [%] | inhibition at 10 µM (MCF7) [%] | inhibition at 10 µM (ACHN) [%] | inhibition at 10 µM (SN12C) [%] | inhibition at 10 µM (OVCAR-3) [%] | inhibition at 10 µM (Hs-578T) [%] | other results
O=Cc1ccc(-c2cn3ccnc3c(-c3ccc4ncn(C5CCCCC5)c4c3)n2)cc1 | 21.4 | 32 | 58.7 | 19 | 25 | 16.5 | 92.6 | 82.5 | 27.8 | 20.9 | 56.5 | 46.9 | 37.4 | 25.2 | 77.9 | 47.8 | 11.6 | 20.7 | 23.7 | 45.5 | inhibition at 10 µM (OVCAR-8): 44%; inhibition at 10 µM (M14): 23%; inhibition at 10 µM (BT-549): 33.8%; inhibition at 10 µM (A498): 11.2%; inhibition at 10 µM (SF-539): 31.5%; inhibition at 10 µM (SF-295): 23.1%; logD at 1.417 h [1]: 1.5; inhibition at 10 µM (NCI-H460): 37.8%
Fc1ccc(-c2cn3ccnc3c(-c3ccc4ncn(C5CCCCC5)c4c3)n2)cc1 | 21 | 7.94 | 25.2 | 53.6 | 24.4 | 2.03 | 18 | 50.1 | 9.82 | 10.5 | 7.36 | 3.5 | 0.69 | 15.5 | 33.4 | 9.17 | 9.02 | 3.97 | 7.88 | 17.6 | inhibition at 10 µM (MDA-MB-468): 19.5%; inhibition at 10 µM (A549): 12.8%; inhibition at 10 µM (OVCAR-8): 9.54%; inhibition at 10 µM (M14): 2.98%; inhibition at 10 µM (BT-549): 20.3%; inhibition at 10 µM (SF-539): 17.3%; inhibition at 10 µM (SF-295): 7.93%; logD at 1.417 h [1]: 2.01; inhibition at 10 µM (OVCAR-5): 10.3%; inhibition at 10 µM (NCI-H460): 6.12%
Fc1ccccc1-c1cn2ccnc2c(-c2ccc3ncn(C4CCCCC4)c3c2)n1 | 29.7 | 11.4 | 22.5 | 32.6 | 12.3 | 9.3 | 25.8 | 42.4 | 10.5 | 16 | 6.5 | 5.77 | 4.51 | 17.8 | 22.5 | 11.2 | 13.2 | 10.1 | 0.17 | 5.26 | inhibition at 10 µM (MDA-MB-468): 27.6%; inhibition at 10 µM (A549): 9.1%; inhibition at 10 µM (OVCAR-8): 14.1%; inhibition at 10 µM (M14): 2.92%; inhibition at 10 µM (BT-549): 4.08%; inhibition at 10 µM (SF-539): 4.51%; inhibition at 10 µM (SF-295): 10.4%; logD at 1.417 h [1]: 1.95; inhibition at 10 µM (OVCAR-5): 6.64%; inhibition at 10 µM (NCI-H460): 8.1%
c1ccc2c(-c3cn4ccnc4c(-c4ccc5ncn(C6CCCCC6)c5c4)n3)cccc2c1 | 16.5 |  | 44.7 | 36.5 |  | 38.9 | 17.9 | 22.9 | 2.3 | 13.2 | 4.06 | 7.43 | 4.43 | 19.3 | 17.5 | 13 | 6.49 | 11.7 | 2.38 | 3.62 | inhibition at 10 µM (MDA-MB-468): 10.4%; inhibition at 10 µM (A498): 14%; inhibition at 10 µM (SF-295): 6.34%; logD at 1.417 h [1]: 1.44; inhibition at 10 µM (NCI-H460): 3.61%
Brc1cn2ccnc2c(-c2ccc3ncn(C4CCCCC4)c3c2)n1 | 21.2 | 1.5 | 26.3 | 17.2 | 5.58 | 18 |  | 14.9 | 10.2 | 12 | 13.4 | 15.2 | 8.82 | 16.2 | 7.68 | 47.6 | 11.5 | 6.47 | 15.8 | 16.1 | inhibition at 10 µM (MDA-MB-468): 44.4%; inhibition at 10 µM (A549): 9.36%; inhibition at 10 µM (OVCAR-8): 4.92%; inhibition at 10 µM (BT-549): 5.16%; inhibition at 10 µM (SF-539): 10%; inhibition at 10 µM (OVCAR-5): 6.64%
O=Cc1ccc(-c2cn3ccnc3c(-c3ccc4ncn(Cc5ccccc5)c4c3)n2)cc1 | 21.4 | 32 | 58.7 | 19 | 25 | 16.5 | 92.6 | 82.5 | 27.8 | 20.9 | 56.5 | 46.9 | 37.4 | 25.2 | 77.9 | 47.8 | 11.6 | 20.7 | 23.7 | 45.5 | inhibition at 10 µM (OVCAR-8): 44%; inhibition at 10 µM (M14): 23%; inhibition at 10 µM (BT-549): 33.8%; inhibition at 10 µM (A498): 11.2%; inhibition at 10 µM (SF-539): 31.5%; inhibition at 10 µM (SF-295): 23.1%; logD at 1.417 h [1]: 1.88; inhibition at 10 µM (NCI-H460): 37.8%

— ChEMBL document CHEMBL5247578, “Effective synthesis of benzimidazoles-imidazo[1,2-a]pyrazine conjugates: A comparative study of mono-and bis-benzimidazoles for antitumor activity” (Eur J Med Chem, 2019)
